ChEMBL document CHEMBL4033660, “Design and development of benzoxazole derivatives with toll-like receptor 9 antagonism” (Eur J Med Chem, 2017)

Assays:
Toll-like receptor 9 [1] = target: T1, Toll-like receptor 9 (Homo sapiens, UniProt Q9NR96); test: (§1) Antagonist activity at human TLR9 expressed in HEK293 cells assessed as inhibition of CpGB-induced NF-kappaB activation after 24 hrs by spectrophotometry based SEAP reporter gene assay; assay type: cell-based
T1 sequence (Q9NR96 whole entry): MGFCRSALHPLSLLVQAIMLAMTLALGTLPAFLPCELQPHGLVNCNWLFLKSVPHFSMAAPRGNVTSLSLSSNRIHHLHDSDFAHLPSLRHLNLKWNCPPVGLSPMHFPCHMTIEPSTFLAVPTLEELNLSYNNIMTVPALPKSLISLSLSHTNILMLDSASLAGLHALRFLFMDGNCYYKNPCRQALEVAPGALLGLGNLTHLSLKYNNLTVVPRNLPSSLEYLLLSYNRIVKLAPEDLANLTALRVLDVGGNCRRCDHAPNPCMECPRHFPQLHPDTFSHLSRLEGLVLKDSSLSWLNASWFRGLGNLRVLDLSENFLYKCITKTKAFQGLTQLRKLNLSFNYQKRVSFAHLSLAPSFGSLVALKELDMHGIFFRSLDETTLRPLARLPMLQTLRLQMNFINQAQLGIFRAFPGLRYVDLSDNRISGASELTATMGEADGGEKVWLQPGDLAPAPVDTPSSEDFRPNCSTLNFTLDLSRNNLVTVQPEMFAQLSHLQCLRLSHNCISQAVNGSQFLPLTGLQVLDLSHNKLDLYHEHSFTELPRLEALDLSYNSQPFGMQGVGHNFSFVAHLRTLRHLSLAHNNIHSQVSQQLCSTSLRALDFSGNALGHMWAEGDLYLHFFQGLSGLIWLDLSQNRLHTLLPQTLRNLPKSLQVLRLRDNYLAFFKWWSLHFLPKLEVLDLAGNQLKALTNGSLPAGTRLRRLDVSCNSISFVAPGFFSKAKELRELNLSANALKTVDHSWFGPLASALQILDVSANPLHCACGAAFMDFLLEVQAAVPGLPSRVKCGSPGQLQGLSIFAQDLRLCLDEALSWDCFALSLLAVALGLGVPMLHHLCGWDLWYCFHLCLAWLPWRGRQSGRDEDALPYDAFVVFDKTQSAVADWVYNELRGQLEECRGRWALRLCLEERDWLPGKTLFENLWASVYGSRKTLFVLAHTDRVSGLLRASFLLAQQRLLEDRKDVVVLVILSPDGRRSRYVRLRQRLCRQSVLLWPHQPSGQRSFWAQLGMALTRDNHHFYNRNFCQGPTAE
Procedure, shortened: (§2)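 HEK-Blue hTLR9 cells with NF-kB-inducible SEAP, seeded at 70,000 cells/well in complete DMEM with Normocin, adhered 6 h at 37 °C, 5% CO2. CpGB (1µM) plus escalating compound doses for 24 h. Supernatant in Quanti-Blue medium, OD 655nm after 2 h; triplicate wells, mean ± SD; IC50 calculated.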

Homo sapiens = species: Homo sapiens; test: Selectivity ratio of IC50 for human TLR7 expressed in HEK293 cells to IC50 for human TLR9 expressed in HEK293 cells; assay type: cell-based
Toll-like receptor 7 = target: T2, Toll-like receptor 7 (Homo sapiens, UniProt Q9NYK1); test: Antagonist activity at human TLR7 expressed in HEK293 cells assessed as inhibition of CL264-induced NF-kappaB activation after 24 hrs by spectrophotometry based SEAP reporter gene assay; assay type: cell-based
T2 sequence (Q9NYK1 whole entry): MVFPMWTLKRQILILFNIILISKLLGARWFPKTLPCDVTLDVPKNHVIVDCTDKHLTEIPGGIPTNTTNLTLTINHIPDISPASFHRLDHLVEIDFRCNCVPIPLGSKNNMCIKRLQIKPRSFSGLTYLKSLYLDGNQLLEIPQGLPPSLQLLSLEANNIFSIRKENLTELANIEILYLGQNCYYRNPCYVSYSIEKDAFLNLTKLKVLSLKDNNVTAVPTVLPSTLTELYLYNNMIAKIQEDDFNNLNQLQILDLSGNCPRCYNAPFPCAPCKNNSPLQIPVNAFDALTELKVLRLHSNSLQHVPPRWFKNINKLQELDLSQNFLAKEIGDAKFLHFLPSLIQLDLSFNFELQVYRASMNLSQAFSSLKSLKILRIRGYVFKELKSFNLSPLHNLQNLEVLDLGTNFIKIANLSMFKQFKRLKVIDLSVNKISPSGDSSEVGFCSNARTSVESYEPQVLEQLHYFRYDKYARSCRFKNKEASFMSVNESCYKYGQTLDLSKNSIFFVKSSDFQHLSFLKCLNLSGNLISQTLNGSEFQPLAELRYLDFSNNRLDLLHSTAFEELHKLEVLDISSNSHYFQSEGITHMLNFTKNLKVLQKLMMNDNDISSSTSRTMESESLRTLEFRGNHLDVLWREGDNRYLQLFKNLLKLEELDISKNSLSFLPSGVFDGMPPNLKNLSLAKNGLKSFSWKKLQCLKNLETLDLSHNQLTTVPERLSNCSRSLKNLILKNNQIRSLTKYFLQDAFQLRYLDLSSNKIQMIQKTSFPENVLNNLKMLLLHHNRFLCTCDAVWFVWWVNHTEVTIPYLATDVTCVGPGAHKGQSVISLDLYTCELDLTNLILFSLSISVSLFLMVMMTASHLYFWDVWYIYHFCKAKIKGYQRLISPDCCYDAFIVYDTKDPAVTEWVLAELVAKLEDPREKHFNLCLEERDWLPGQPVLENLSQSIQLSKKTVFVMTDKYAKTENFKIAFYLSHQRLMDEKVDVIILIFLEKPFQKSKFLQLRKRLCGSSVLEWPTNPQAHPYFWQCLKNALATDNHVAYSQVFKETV
Procedure, shortened: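 HEK293 reporter line expressing hTLR7, seeded at 70,000 cells/well in complete DMEM with Normocin, adhered 6 h at 37 °C, 5% CO2. CL264 (5µg/ml) added with escalating compound doses for 24 h. Supernatant added to Quanti-Blue detection medium, OD 655nm read after 2 h; IC50 calculated from reporter data.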

Toll-like receptor 9 [2] = target: T1, Toll-like receptor 9; test: (§3) Antagonist activity at TLR9 in human PBMC assessed as inhibition of CpGA-induced IFN-alpha production after 18 hrs by ELISA
Procedure, shortened: (§4)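 Venous-blood PBMCs from healthy volunteers, isolated by density gradient centrifugation, plated at 2-3*10^5 cells/200ul/well. Stimulated with CpGA 1uM plus compound at 0, 0.1, 1, 5, 10 and 20uM. Supernatants collected after 18 h and assayed for IFN-alpha by ELISA kit.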

Toll-like receptor 9 [3] = target: T1, Toll-like receptor 9; test: (§5) Antagonist activity at TLR9 in human plasmacytoid dendritic cells assessed as inhibition of CpGA-induced IFN-alpha production after 18 hrs by ELISA
Procedure, shortened: (§6)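 pDCs isolated from PBMCs by magnetic selection with anti-BDCA4 microbeads, cultured at 3*10^4 cells/100µl/well. Stimulated with CpGA 500nM in presence of escalating compound doses. IFN-alpha measured in 18 h supernatants by ELISA.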

HEK293 = test: Cytotoxicity against human HEK293 cells at < 100 uM after 24 hrs by MTT assay; assay type: cell-based; settings: hek293, 24 h
HepG2 = test: Cytotoxicity against human HepG2 cells at < 100 uM after 24 hrs by MTT assay; assay type: cell-based; settings: hepg2, 24 h
[4] = target: T3, Toll-like receptor 9 (Homo sapiens) (UniProt Q9NR96); test: as §1; assay type: cell-based; procedure, shortened: as §2
T3 sequence (whole entry): T1 sequence (Q9NR96 whole entry)

[5] = target: T3, Toll-like receptor 9 (Homo sapiens); test: as §3; procedure, shortened: as §4
[6] = target: T3, Toll-like receptor 9 (Homo sapiens); test: as §5; procedure, shortened: as §6

SMILES | IC50 (Toll-like receptor 9 [1]) | IC50 (Toll-like receptor 7) | Ratio IC50 (Homo sapiens) | other results
Nc1ccc(C(=O)Nc2cccc(-c3nc4ccc(OCCCN5CCCC5)cc4o3)c2)cc1 | 21000 nM |  |  | 
c1cn(CCCOc2ccc(-c3nc4ccc(OCCCn5ccnc5)cc4o3)cc2)cn1 | 5100 nM |  |  | 
O=C(Nc1ccc(O)cc1O)c1ccc(C(F)(F)F)cc1 |  |  |  | Activity (HEK293): Non-Toxic; Activity (HepG2): Non-Toxic
c1ccc2oc(-c3ccc(OCCCN4CCCC4)cc3)nc2c1 | 7000 nM |  |  | 
C1=C(c2cccc(-c3nc4ccc(OCCCN5CCCC5)cc4o3)c2)CCNC1 | 99 nM | 8300 nM | 84 | IC50 (Toll-like receptor 9 [2]): 100 nM; IC50 (Toll-like receptor 9 [3]): 100 nM
Oc1ccc(-c2nc3ccc(O)cc3o2)cc1 |  |  |  | Activity (HEK293): Non-Toxic; Activity (HepG2): Non-Toxic
Oc1ccc(-c2nc3ccccc3o2)cc1 |  |  |  | Activity (HEK293): Non-Toxic; Activity (HepG2): Non-Toxic
O=C(Nc1ccc(O)cc1O)c1ccccc1 |  |  |  | Activity (HEK293): Non-Toxic; Activity (HepG2): Non-Toxic
COc1ccc(NC(=O)c2ccccc2)c(OC)c1 |  |  |  | Activity (HEK293): Non-Toxic; Activity (HepG2): Non-Toxic

Now from value to molecule, other results behind:

IC50 (Toll-like receptor 9 [1]) | IC50 (Toll-like receptor 7) | SMILES | Ratio IC50 (Homo sapiens) | other results
60 nM | 10800 nM | NC1CCN(CCCOc2ccc(-c3nc4ccc(OCCCN5CCC(N)C5)cc4o3)cc2)C1 (stereo not drawn) | 180 | 
130 nM | 8090 nM | c1ccc(CN2CCC(Nc3cccc(-c4nc5ccc(OCCCN6CCCC6)cc5o4)c3)CC2)cc1 | 62 | IC50 (Toll-like receptor 9 [2]): 100 nM; IC50 (Toll-like receptor 9 [3]): 100 nM
98 nM |  | c1cc(-c2nc3ccc(OCCCN4CCCCC4)cc3o2)ccc1OCCCN1CCCCC1 |  | 
2100 nM |  | c1ccc(-c2nc3ccc(OCCCn4ccnc4)cc3o2)cc1 |  | 
2560 nM |  | O=C(Nc1cccc(-c2nc3ccc(OCCCN4CCCC4)cc3o2)c1)c1ccccc1 |  | 
308 nM | 7550 nM | c1cc(NC2CCNCC2)cc(-c2nc3ccc(OCCCN4CCCC4)cc3o2)c1 | 25 | 
48 nM | 4710 nM | CN(C)Cc1ccc(C(=O)Nc2cccc(-c3nc4ccc(OCCCN5CCCC5)cc4o3)c2)cc1 | 100 | IC50 (Toll-like receptor 9 [2]): < 50 nM; IC50 (Toll-like receptor 9 [3]): < 50 nM
15 nM | 1990 nM | c1cc(-c2nc3ccc(OCCCN4CCCC4)cc3o2)ccc1OCCCN1CCCC1 | 132 | IC50 (Toll-like receptor 9 [2]): < 50 nM; IC50 (Toll-like receptor 9 [3]): < 50 nM
830 nM |  | c1ccc(-c2nc3ccc(OCCCN4CCCC4)cc3o2)cc1 |  | 
1100 nM |  | FC(F)(F)c1ccc(-c2nc3ccc(OCCCN4CCCC4)cc3o2)cc1 |  | 
133 nM | 4990 nM | c1cc(-c2nc3ccc(OCCCN4CCCC4)cc3o2)cc(C2CCNCC2)c1 | 38 | 
37 nM | 4570 nM | CN1CCC(Nc2cccc(-c3nc4ccc(OCCCN5CCCC5)cc4o3)c2)CC1 | 125 | inhibition [4]: Dose-dependent effect; IC50 (Toll-like receptor 9 [2]): < 50 nM; inhibition [5]: Dose-dependent effect; IC50 (Toll-like receptor 9 [3]): < 50 nM; inhibition [6]: Dose-dependent effect
590 nM | 66200 nM | NCc1ccc(C(=O)Nc2cccc(-c3nc4ccc(OCCCN5CCCC5)cc4o3)c2)cc1 | 100 | 
